Values after ≈ are worked out from the molar mass of the structure shown. Active and inactive are the calls of the source. The rule behind the calls is not given here.
Tests used:
Pseudomonas aeruginosa = experiment: Antibacterial activity against Pseudomonas aeruginosa assessed as bacterial growth inhibition incubated for 16 hrs by microplate reader assay; type: functional
Outline: (§1)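 Strains E. coli ATCC 25922, K. pneumoniae ATCC 13383, P. aeruginosa ATCC 27853 grown in TSB at 37 °C for 16 h with shaking, subcultured 6 h to mid-log.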

[1] = Therapeutic index, ratio of HC50 for Hemolytic activity in human RBC to MIC for Antibacterial activity against methicillin-resistant Staphylococcus aureus; type: toxicity
Enterococcus faecalis = experiment: Antibacterial activity against vancomycin-resistant Enterococcus faecalis assessed as bacterial growth inhibition incubated for 16 hrs by microplate reader assay; type: functional
Outline: (§2)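 Strains grown in TSB at 37 °C for 16 h with shaking, subcultured 6 h to mid-log. 10^6 CFU/mL bacteria mixed 1:1 with compound over 0.75 to 25 μg/mL. Incubated at 37 °C for 16 h; MIC read on a microplate reader.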

Klebsiella pneumoniae = experiment: Antibacterial activity against Klebsiella pneumoniae assessed as bacterial growth inhibition incubated for 16 hrs by microplate reader assay; type: functional; outline: as §1
Escherichia coli = experiment: Antibacterial activity against Escherichia coli assessed as bacterial growth inhibition incubated for 16 hrs by microplate reader assay; type: functional; outline: as §1
[2] = Hemolytic activity in human RBC assessed as hemolysis incubated for 1 hr by microplate reader assay; type: toxicity, cell-based, Erythrocyte; conditions: human red blood cells (erythrocytes)
Outline: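 Fresh human erythrocytes washed in 1× PBS (700 g, 10 min), made to 5% suspension, mixed 1:1 with compound (250 to 1.95 µg/mL), 37 °C for 1 h. After centrifugation, supernatant diluted in PBS and A540 read; 2% Triton-100 = 100%, PBS = 0%; HC50 derived from % hemolysis.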

[3] = test system: Staphylococcus epidermidis; experiment: Antibacterial activity against methicillin-resistant Staphylococcus epidermidis assessed as bacterial growth inhibition incubated for 16 hrs by microplate reader assay; type: functional; outline: as §2
Staphylococcus aureus [4] = experiment: Antibacterial activity against methicillin-resistant Staphylococcus aureus assessed as bacterial growth inhibition incubated for 16 hrs by microplate reader assay; type: functional; outline: as §2
Staphylococcus aureus [5] = experiment: Antibacterial activity in ICR mouse infected with methicillin-resistant Staphylococcus aureus assessed as reduction in colony growth at 5 mg/ml,sc measured after 48 hrs; type: functional
Outline: (§3)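 Female ICR mice (16–20 g), anaesthetised and dorsum shaved. Subcutaneous abscess made with 100 μL MRSA at 1×10^8 CFU/mL. After 30 min, 100 μL of compound in sterile PBS (0.5 or 5 mg/mL) injected into the infection site; PBS controls. At 48 h: skin imaged, abscess bacteria plate-counted, H&E histology, IL-6 and TNF-α measured in skin homogenate by ELISA.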

Staphylococcus aureus [6] = experiment: Antibacterial activity in ICR mouse infected with methicillin-resistant Staphylococcus aureus assessed as reduction in microbial burden at 5 mg/ml,sc measured after 48 hrs; type: functional; parameters: scale not given: the % may be the effect or the level left; outline: as §3
Staphylococcus aureus [7] = experiment: Antibacterial activity in ICR mouse infected with methicillin-resistant Staphylococcus aureus assessed as reduction in IL-6 level at 5 mg/ml,sc measured after 48 hrs by ELISA assay; type: functional, organism-based; outline: as §3
[8] = Toxicity in ICR mouse infected with methicillin-resistant Staphylococcus aureus assessed as histopathological abnormalities in liver at […],sc measured after 48 hrs by H and E staining based assay; type: organism-based; conditions: in vivo
Outline: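 MRSA abscess model in female ICR mice: 100 μL compound in PBS (0.5 or 5 mg/mL) injected subcutaneously at the infection site 30 min after inoculation. Major organs harvested and examined by H&E staining for systemic toxicity.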

Staphylococcus aureus [9] = experiment: Antibacterial activity in ICR mouse infected with methicillin-resistant Staphylococcus aureus assessed as reduction in skin inflammatory cells at 5 mg/ml,sc measured after 48 hrs by H and E staining based analysis; type: functional, organism-based; outline: as §3
Staphylococcus aureus [10] = experiment: Antibacterial activity in ICR mouse infected with methicillin-resistant Staphylococcus aureus assessed as presence of erythema at 5 mg/ml,sc measured after 48 hrs; type: functional, organism-based; outline: as §3
Staphylococcus aureus [11] = experiment: Antibacterial activity in ICR mouse infected with methicillin-resistant Staphylococcus aureus assessed as reduction in TNF-alpha level at 5 mg/ml,sc measured after 48 hrs by ELISA assay; type: functional, organism-based; outline: as §3

Compound | MIC (Pseudomonas aeruginosa) [µg/mL] | selectivity ratio [1] | MIC (Enterococcus faecalis) [µg/mL] | MIC (Klebsiella pneumoniae) [µg/mL] | MIC (Escherichia coli) [µg/mL] | HC50 at 1 h [2] [µg/mL] | MIC [3] [µg/mL] | MIC (Staphylococcus aureus [4]) [µg/mL] | Activity (Staphylococcus aureus [5]) [log10CFU/ml] | Activity (Staphylococcus aureus [6]) [%] | Activity (Staphylococcus aureus [7]) | Activity [8] | Activity (Staphylococcus aureus [9]) | Activity (Staphylococcus aureus [10]) | Activity (Staphylococcus aureus [11])
CCCCCCNC(=O)c1cc(NC(=O)CN(C[C@@H](N)CCCCN)C(=O)CC23CC4CC(CC(C4)C2)C3)cc(NC(=O)CN(C[C@@H](N)CCCCN)C(=O)CC23CC4CC(CC(C4)C2)C3)c1 | 4.5 (≈ 4.84 µM) | 62.5 | 2 (≈ 2.15 µM) | 9 (≈ 9.67 µM) | 9 (≈ 9.67 µM) | 125 | 2 (≈ 2.15 µM) | 2 (≈ 2.15 µM) |  |  |  |  |  |  | 
CCCCCCCC(=O)NCCNC(=O)c1cc(NC(=O)CN(C[C@@H](N)CCCCN)C(=O)c2ccc(-c3ccccc3)cc2)cc(NC(=O)CN(C[C@@H](N)CCCCN)C(=O)c2ccc(-c3ccccc3)cc2)c1 | 4.5 (≈ 4.4 µM) | > 55.5 | 4.5 (≈ 4.4 µM) | > 25 | 9 (≈ 8.79 µM) | > 250 | 4.5 (≈ 4.4 µM) | 4.5 (≈ 4.4 µM) |  |  |  |  |  |  | 
CCCCCCCCCCCC(=O)NCCNC(=O)c1cc(NC(=O)CN(C[C@@H](N)CCCCN)C(=O)CC23CC4CC(CC(C4)C2)C3)cc(NC(=O)CN(C[C@@H](N)CCCCN)C(=O)CC23CC4CC(CC(C4)C2)C3)c1 | > 25 | 55.5 | 4.5 (≈ 4.2 µM) | > 25 | > 25 | 250 | 4.5 (≈ 4.2 µM) | 4.5 (≈ 4.2 µM) |  |  |  |  |  |  | 
CCCCCCCC(=O)NCCNC(=O)c1cc(NC(=O)CN(C[C@@H](N)CCCCN)C(=O)CCCCC)cc(NC(=O)CN(C[C@@H](N)CCCCN)C(=O)CCCCC)c1 |  |  |  |  | > 25 | > 250 |  | > 25 |  |  |  |  |  |  | 
CCCCCCCCNC(=O)c1cc(NC(=O)CN(C[C@@H](N)CCCCN)C(=O)CC23CC4CC(CC(C4)C2)C3)cc(NC(=O)CN(C[C@@H](N)CCCCN)C(=O)CC23CC4CC(CC(C4)C2)C3)c1 | 19 (≈ 19.8 µM) | 62.5 | 4.5 (≈ 4.7 µM) | 9 (≈ 9.39 µM) | 9 (≈ 9.39 µM) | 125 | 4.5 (≈ 4.7 µM) | 2 (≈ 2.09 µM) |  |  |  |  |  |  | 
CCCCCCCC(=O)NCCNC(=O)c1cc(NC(=O)CN(C[C@@H](N)CCCCN)C(=O)c2ccc(Cl)cc2)cc(NC(=O)CN(C[C@@H](N)CCCCN)C(=O)c2ccc(Cl)cc2)c1 |  |  |  |  | > 25 | > 250 |  | > 25 |  |  |  |  |  |  | 
CCCCCCCCCCCC(=O)NCCNC(=O)c1cc(NC(=O)CN(C[C@@H](N)CCCCN)C(=O)CCCCCCC)cc(NC(=O)CN(C[C@@H](N)CCCCN)C(=O)CCCCCCC)c1 | > 25 | > 55.5 | > 25 | > 25 | > 25 | > 250 | 9 (≈ 9.26 µM) | 4.5 (≈ 4.63 µM) |  |  |  |  |  |  | 
CCCCCCCC(=O)NCCNC(=O)c1cc(NC(=O)CN(C[C@@H](N)CCCCN)C(=O)CC23CC4CC(CC(C4)C2)C3)cc(NC(=O)CN(C[C@@H](N)CCCCN)C(=O)CC23CC4CC(CC(C4)C2)C3)c1 | 4.5 (≈ 4.43 µM) | > 125 | 4.5 (≈ 4.43 µM) | 4.5 (≈ 4.43 µM) | 4.5 (≈ 4.43 µM) | > 250 | 2 (≈ 1.97 µM) | 2 (≈ 1.97 µM) |  |  |  |  |  |  | 
CCCCCCCC(=O)NCCNC(=O)c1cc(NC(=O)CN(C[C@@H](N)CCCCN)C(=O)CCCCCCC)cc(NC(=O)CN(C[C@@H](N)CCCCN)C(=O)CCCCCCC)c1 | 4.5 (≈ 4.92 µM) | > 55.5 | 4.5 (≈ 4.92 µM) | > 25 | 4.5 (≈ 4.92 µM) | > 250 | 4.5 (≈ 4.92 µM) | 4.5 (≈ 4.92 µM) |  |  |  |  |  |  | 
CCCCCCCCCC(=O)NCCNC(=O)c1cc(NC(=O)CN(C[C@@H](N)CCCCN)C(=O)CC23CC4CC(CC(C4)C2)C3)cc(NC(=O)CN(C[C@@H](N)CCCCN)C(=O)CC23CC4CC(CC(C4)C2)C3)c1 | 2 (≈ 1.92 µM) | > 250 | 4.5 (≈ 4.31 µM) | 4.5 (≈ 4.31 µM) | 19 (≈ 18.2 µM) | > 250 | 2 (≈ 1.92 µM) | 1 (≈ 0.958 µM) |  |  |  |  |  |  | 
CCCCCCCCCCCC(=O)NCCNC(=O)c1cc(NC(=O)CNC[C@@H](N)CCCCN)cc(NC(=O)CNC[C@@H](N)CCCCN)c1 |  |  |  |  | > 25 | > 250 |  | > 25 |  |  |  |  |  |  | 
CCCCCCCC(=O)NCCNC(=O)c1cc(NC(=O)CN(C[C@@H](N)CCCCN)C(=O)Cc2cccc3ccccc23)cc(NC(=O)CN(C[C@@H](N)CCCCN)C(=O)Cc2cccc3ccccc23)c1 | > 25 | > 27.8 | > 25 | 4.5 (≈ 4.5 µM) | 4.5 (≈ 4.5 µM) | > 250 | 9 (≈ 9.01 µM) | 9 (≈ 9.01 µM) |  |  |  |  |  |  | 
CCCCCCCC(=O)NCCNC(=O)c1cc(NC(=O)CN(C[C@@H](N)CCCCN)C(=O)c2cccc(Cl)c2)cc(NC(=O)CN(C[C@@H](N)CCCCN)C(=O)c2cccc(Cl)c2)c1 |  |  |  |  | > 25 | > 250 |  | > 25 |  |  |  |  |  |  | 
O=C(O)c1cn(C2CC2)c2cc(N3CCNCC3)c(F)cc2c1=O [CIPROFLOXACIN] | 0.45 (≈ 1.36 µM) |  | 0.9 (≈ 2.72 µM) | 0.9 (≈ 2.72 µM) |  |  | 0.45 (≈ 1.36 µM) | 0.24 (≈ 0.724 µM) | 0.7 | 81.1 | Active | Toxic | Active | Active | Active
CCCCCCCCCCNC(=O)c1cc(NC(=O)CN(C[C@@H](N)CCCCN)C(=O)CC23CC4CC(CC(C4)C2)C3)cc(NC(=O)CN(C[C@@H](N)CCCCN)C(=O)CC23CC4CC(CC(C4)C2)C3)c1 | > 25 | 62.5 | 2 (≈ 2.03 µM) | > 25 | > 25 | 125 | 9 (≈ 9.12 µM) | 2 (≈ 2.03 µM) |  |  |  |  |  |  | 

Source: ChEMBL document CHEMBL5214897, “Modular Design of Membrane-Active Antibiotics: From Macromolecular Antimicrobials to Small Scorpionlike Peptidomimetics” (J Med Chem, 2021)
